Hits are enriched below; roughly 4% of the tested compounds scored in any of these assays.
FAS TE block = inhibitors of human fatty acid synthase thioesterase domain; P49327; recombinant FAS-TE, OMFH fluorogenic substrate, fluorescence endpoint; inhibition, % at 15 µM; actives 0.67% (n = 360,000); AID 602261;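 active means compounds whose normalised, plate-corrected inhibition of enzyme fluorescence in the single-dose primary screen is 50% or more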;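 further: 0% = DMSO with enzyme and 100% = substrate without enzyme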
Target sequence (P49327 whole entry, looked up, the tested form may be a part): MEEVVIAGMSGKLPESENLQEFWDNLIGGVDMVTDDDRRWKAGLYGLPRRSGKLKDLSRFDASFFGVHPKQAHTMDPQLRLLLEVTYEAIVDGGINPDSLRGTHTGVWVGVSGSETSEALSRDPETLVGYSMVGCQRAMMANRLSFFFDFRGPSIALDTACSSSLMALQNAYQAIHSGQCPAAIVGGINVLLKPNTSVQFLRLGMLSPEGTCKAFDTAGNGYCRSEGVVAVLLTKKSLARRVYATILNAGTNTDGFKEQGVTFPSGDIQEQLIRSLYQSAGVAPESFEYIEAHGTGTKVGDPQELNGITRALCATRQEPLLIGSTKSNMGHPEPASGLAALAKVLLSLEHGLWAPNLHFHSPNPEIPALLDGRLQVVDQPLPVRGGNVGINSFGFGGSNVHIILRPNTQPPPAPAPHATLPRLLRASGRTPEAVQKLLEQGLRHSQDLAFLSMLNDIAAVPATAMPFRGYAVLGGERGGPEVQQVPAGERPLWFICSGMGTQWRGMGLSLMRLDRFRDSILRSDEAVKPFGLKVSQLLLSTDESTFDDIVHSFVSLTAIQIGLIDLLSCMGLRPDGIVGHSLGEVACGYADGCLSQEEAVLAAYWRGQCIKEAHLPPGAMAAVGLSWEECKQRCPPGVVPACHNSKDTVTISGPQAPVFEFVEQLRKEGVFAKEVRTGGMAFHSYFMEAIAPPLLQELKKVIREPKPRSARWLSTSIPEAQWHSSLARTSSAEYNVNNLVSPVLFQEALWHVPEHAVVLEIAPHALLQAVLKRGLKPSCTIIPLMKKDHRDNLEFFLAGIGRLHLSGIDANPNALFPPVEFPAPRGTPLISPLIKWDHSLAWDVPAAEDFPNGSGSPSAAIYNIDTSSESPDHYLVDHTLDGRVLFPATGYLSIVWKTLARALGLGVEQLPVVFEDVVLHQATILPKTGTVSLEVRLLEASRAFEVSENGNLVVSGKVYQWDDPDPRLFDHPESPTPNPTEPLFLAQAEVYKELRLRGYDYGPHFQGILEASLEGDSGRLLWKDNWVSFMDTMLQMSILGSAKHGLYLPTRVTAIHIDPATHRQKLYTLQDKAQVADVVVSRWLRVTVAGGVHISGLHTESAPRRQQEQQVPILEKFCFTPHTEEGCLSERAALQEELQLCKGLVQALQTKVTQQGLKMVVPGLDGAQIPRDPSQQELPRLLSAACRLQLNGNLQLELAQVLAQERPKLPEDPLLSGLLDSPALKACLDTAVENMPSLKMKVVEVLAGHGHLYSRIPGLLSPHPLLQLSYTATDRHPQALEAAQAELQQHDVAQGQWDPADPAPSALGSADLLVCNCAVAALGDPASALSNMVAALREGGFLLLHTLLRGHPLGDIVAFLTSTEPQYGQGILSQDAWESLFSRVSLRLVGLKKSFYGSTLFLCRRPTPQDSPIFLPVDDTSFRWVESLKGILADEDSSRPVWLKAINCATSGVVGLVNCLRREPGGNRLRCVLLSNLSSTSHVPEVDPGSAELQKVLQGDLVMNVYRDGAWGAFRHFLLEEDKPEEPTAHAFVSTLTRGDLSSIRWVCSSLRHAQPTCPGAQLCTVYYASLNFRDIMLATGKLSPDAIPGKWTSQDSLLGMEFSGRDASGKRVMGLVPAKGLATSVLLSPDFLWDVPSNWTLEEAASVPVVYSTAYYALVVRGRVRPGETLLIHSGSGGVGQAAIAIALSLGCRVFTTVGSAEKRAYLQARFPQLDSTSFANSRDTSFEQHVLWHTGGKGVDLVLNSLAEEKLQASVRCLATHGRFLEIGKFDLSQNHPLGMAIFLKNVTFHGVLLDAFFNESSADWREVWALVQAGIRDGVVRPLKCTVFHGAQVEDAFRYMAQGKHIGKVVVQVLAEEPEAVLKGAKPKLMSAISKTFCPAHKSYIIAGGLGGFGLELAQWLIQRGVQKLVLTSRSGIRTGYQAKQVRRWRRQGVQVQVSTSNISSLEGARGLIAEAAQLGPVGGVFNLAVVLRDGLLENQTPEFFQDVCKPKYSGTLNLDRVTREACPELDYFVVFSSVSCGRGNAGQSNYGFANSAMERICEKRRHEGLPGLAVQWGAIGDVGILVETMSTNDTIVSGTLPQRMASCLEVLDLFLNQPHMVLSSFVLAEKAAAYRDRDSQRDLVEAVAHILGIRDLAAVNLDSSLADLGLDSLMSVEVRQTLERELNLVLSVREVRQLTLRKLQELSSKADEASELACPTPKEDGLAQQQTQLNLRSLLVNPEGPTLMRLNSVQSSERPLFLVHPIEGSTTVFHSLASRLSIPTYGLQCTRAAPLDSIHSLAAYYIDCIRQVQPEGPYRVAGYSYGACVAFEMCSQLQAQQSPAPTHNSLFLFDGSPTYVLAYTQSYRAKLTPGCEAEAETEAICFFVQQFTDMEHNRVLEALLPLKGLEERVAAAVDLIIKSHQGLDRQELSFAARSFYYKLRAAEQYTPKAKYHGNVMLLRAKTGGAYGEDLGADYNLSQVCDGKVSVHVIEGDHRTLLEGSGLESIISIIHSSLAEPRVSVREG
SENP1 inh = blocks the human SENP1 SUMO protease catalytic domain; recombinant SENP1 catalytic domain, CyPet-SUMO1-YPet FRET cleavage; Q9P0U3; actives 0.21% (n = 360,000); inhibition, % at 10 µM;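 active means inhibition at least 30% at 10 µM, raw YFP signal under a set limit, fluorescence ratio 0.5 to 1.5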;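 further: 0% = enzyme with DMSO and 100% = no enzyme wells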
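Material: hSENP1 catalytic domain, recombinant; medium: Tris pH 8 with BME, BSA, NP40 and catalase; compound: single concentration of 10 µM compound, 0.5% DMSO final; technique: FRET read of cyan and yellow fluorescence; timing: 50 min enzyme reaction, room temperature, light-protected; reagent: SFCypet-SUMO1-SFYpet substrate at 25 nM; control set: no-enzyme low, enzyme-DMSO high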
NR3A LBD binder = NR3A (human) ligand-binding domain modulation; NR3A LBD differential scanning fluorimetry, Tm shift; 0% = protein alone, 100% = glycine-bound protein; Tm shift relative to glycine control, % at 25 µM; actives 2.5% (n = 340,000); AID 1259313;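 active means melting temperature shift of at least 10% of the positive control shift, at one fixed dose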
H9c2 protect = modulators protecting cardiomyocytes from myocardial damage. H9c2 cardiomyocytes, H2O2 injury protection, ATPLite, 2 h. protection from H2O2 cell death, % at 20 µM. actives 0.63% (n = 360,000). AID 588492;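 active means compounds giving at least 50% protection of heart cells from peroxide-induced death in the single-dose screen, raw or plate-pattern-corrected value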;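 further: 0% = DMSO wells with peroxide and 100% = DMSO wells without peroxide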
Arrestin-AP2 inh = blocks beta-arrestin peptide binding to AP2 adaptin; actives 0.31% (n = 340,000); FITC-arrestin peptide / GST-AP2 beads, flow cytometry; AP2 beta2 appendage carries R879A mutation; inhibition, % at 10 µM;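 active means inhibition above a set limit, near 3 SD of compounds lacking own fluorescence, cut at about 54% in these data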;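 further: plate controls were DMSO wells for no effect and 5 µM unlabelled arrestin peptide for full effect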
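Measured by: flow cytometry, FL1 (488/535 nm); Material: AP2 appendage R879A on GSH beads; Evaluation: percent response; Timing: pre-incubation 12 min, peptide binding 1 h, room temperature; Also added: 50 nM FITC-arrestin peptide; Medium: PBS with 0.05% Tween 20 and 0.1% BSA.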
iPSC survival up = increases survival of single human iPS cells | hiPSC single-cell survival, ATPlite luminescence; 100% = ROCK inhibitor wells, 0% = DMSO | survival enhancement, % at 20 µM | actives 0.044% (n = 360,000) | AID 602274; in the data active means survival enhancement above about 18%;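 further: cells exposed to compounds for 16 hours before the ATP read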
* marks the source's active call; other numbers are inactive results.

O=C(Nc1nccs1)c1ccc(-c2ccc(F)c(Cl)c2)o1 was read as FAS TE block 26.1, SENP1 inh -2.1, NR3A LBD binder 13.8*, H9c2 protect 0.8, Arrestin-AP2 inh -0.9 and iPSC survival up -0.4.
Screening COc1ccc(CCNc2cc(C)nc3c(-c4ccccc4OC)cnn23)cc1OC returned FAS TE block 17.6, SENP1 inh -1.7, NR3A LBD binder -1.0, H9c2 protect 6.2, Arrestin-AP2 inh -2.3 and iPSC survival up 0.4.
Screening Clc1ccc(NCc2cccnc2)cc1 returned FAS TE block -6.0, SENP1 inh 2.0, NR3A LBD binder 2.1, H9c2 protect -1.4, Arrestin-AP2 inh -4.3 and iPSC survival up 1.3.
For Cc1c(Cl)cccc1N(Cc1ccc(C(=O)O)cc1)S(=O)(=O)c1ccccc1 the results were FAS TE block -2.2, SENP1 inh 1.9, NR3A LBD binder 12.8*, H9c2 protect 14.7, Arrestin-AP2 inh 11.7 and iPSC survival up 0.4.
`Cc1ccc(NC(=O)c2cc(-c3cc(Cl)ccc3O)n[nH]2)cc1C` gave FAS TE block -5.6, SENP1 inh 0.3, NR3A LBD binder 29.2*, H9c2 protect 0.6, Arrestin-AP2 inh 9.3 and iPSC survival up 0.1.
`COc1cc(C(=O)Oc2ccccc2/C=N/NC(=O)c2ccc(C)cc2)cc(OC)c1OC` gave FAS TE block 3.8, SENP1 inh -4.2, NR3A LBD binder -0.2, H9c2 protect -16.1, Arrestin-AP2 inh 5.2 and iPSC survival up -3.3.
`N#Cc1ccc(-n2c(-c3ccccc3)nnc2-c2ccccc2)cc1C#N` gave FAS TE block 42.9, SENP1 inh 4.5, NR3A LBD binder -0.1, H9c2 protect 3.2, Arrestin-AP2 inh -3.6 and iPSC survival up -0.8.
COc1ccc(NC(=O)COc2cccc3c2CCNC3=O)cc1 was read as FAS TE block -4.4, SENP1 inh -0.3, NR3A LBD binder 0.3, H9c2 protect 67.7*, Arrestin-AP2 inh -18.4 and iPSC survival up -0.4.
Screening C(=NN=C1c2ccccc2-c2ccccc21)c1c[nH]c2ccccc12 returned FAS TE block 30.5, SENP1 inh -1.2, NR3A LBD binder 16.8*, H9c2 protect -9.8, Arrestin-AP2 inh -10.5 and iPSC survival up 3.6.
NC(N)=N/N=C/c1cccc([N+](=O)[O-])c1O was read as FAS TE block -8.3, SENP1 inh 2.2, NR3A LBD binder -3.8, H9c2 protect 6.1, Arrestin-AP2 inh 1.4 and iPSC survival up 1.3.
Screening COCCNC(=O)COC(=O)c1ccc(OCC(=O)Nc2ccccc2OC)c(OC)c1 returned FAS TE block -40.3, SENP1 inh 3.2, NR3A LBD binder -0.9, H9c2 protect 56.3*, Arrestin-AP2 inh 15.2 and iPSC survival up -0.5.
`Cc1cc(C)c(C#N)c(Sc2nc(C)c([N+](=O)[O-])c(C)c2C#N)n1` gave FAS TE block 19.9, SENP1 inh 1.7, H9c2 protect 0.8 and iPSC survival up -1.1.
O=C(CCN1CCCCC1)c1ccccc1 was read as FAS TE block -5.8, SENP1 inh -0.5, NR3A LBD binder -12.7, H9c2 protect 6.9, Arrestin-AP2 inh -3.1 and iPSC survival up 5.2.
Screening O=C(/C=C\c1cn(-c2ccccc2)nc1-c1ccc2c(c1)OCCO2)N1CCOCC1 returned FAS TE block 5.6, SENP1 inh 1.0, NR3A LBD binder 1.5, H9c2 protect 60.2*, Arrestin-AP2 inh 0.4 and iPSC survival up -0.7.
For CCCn1c(=S)[nH]c2cc(C(=O)N3CCN(C)CC3)ccc2c1=O the results were FAS TE block -5.6, SENP1 inh 1.9, H9c2 protect 1.8 and iPSC survival up -0.3.
For CC1(C(=O)NS(=O)(=O)c2ccc(Cl)cc2)CCN1C(=O)CCc1cccs1 (configuration not stated) the results were FAS TE block 3.0, SENP1 inh -0.9, H9c2 protect -2.7 and iPSC survival up -1.4.
O=C(N/N=C/c1c(O)ccc2ccccc12)Nc1ccccc1 was read as NR3A LBD binder 39.4* and Arrestin-AP2 inh 10.1.
`CC(C)Oc1cc(F)ccc1-c1cc(C(=O)NCc2cccs2)[nH]n1` gave FAS TE block 7.1, SENP1 inh 0.4, H9c2 protect -5.8 and iPSC survival up 2.5.
Cc1cccc(C)c1C(O)c1ncc(-c2cccc(C(F)(F)F)c2)[nH]1 (configuration not stated) was read as FAS TE block 7.2, SENP1 inh -1.2, H9c2 protect -16.1 and iPSC survival up 2.2.

High-throughput results (PubChem BioAssay)
